Experimental data published in ChEMBL document CHEMBL1153046, “Synthesis and antitumor activity of substituted triazolo[4,3-a]pyrimidin-6-sulfonamide with an incorporated thiazolidinone moiety” (2009).

Key:
Format in all cases: functional
HL-60(TB) = assay: Growth inhibition of human HL-60(TB) cells after 48 hrs by sulforhodamine B assay; details: HL-60, 48 h
Method in brief: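 NCI 60-cell-line panel. Cells were grown in RPMI1640 with 5% fetal calf serum and 2 mM L-glutamine, seeded at a density suited to each line, and preincubated 24 h. Compounds were tested at a minimum of five concentrations at 10-fold dilutions over a 5-log range, with 48 h continuous exposure. Growth was read by sulforhodamine B protein staining, and GI50 was taken from dose-response curves.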

SK-OV-3 = assay: Growth inhibition of human SKOV3 cells after 48 hrs by sulforhodamine B assay; details: SK-OV-3, 48 h
Method in brief: (§1)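 NCI 60-cell-line panel. Cells are grown in RPMI1640 with 5% fetal calf serum and 2 mM L-glutamine, seeded at a density set by growth characteristics, and preincubated 24 h. Compound is tested at a minimum of five concentrations at 10-fold dilution, with 48 h continuous exposure. Viability is read by sulforhodamine B protein assay. GI50, TGI and LC50 come from dose-response curves.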

HOP-62 = assay: Growth inhibition of human HOP62 cells after 48 hrs by sulforhodamine B assay; details: HOP-62, 48 h; method in brief: as §1
MCF7 = assay: Antiproliferative activity against human MCF7 cells assessed as cell growth at 100 uM after 48 hrs by alamar blue assay; details: MCF7, 48 h, read-out: Activity
Method in brief: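 NCI three-cell-line primary screen. Cells are seeded and preincubated in microtiter plates. Compound is added at a single 10^-4 M concentration and cultures are incubated 48 h. The end-point is read with alamar blue. Results are given as percent growth relative to untreated control cells.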

NCI-H226 = assay: Growth inhibition of human NCI-H226 cells after 48 hrs by sulforhodamine B assay; details: NCI-H226, 48 h; method in brief: as §1
SF-268 = assay: Growth inhibition of human SF268 cells after 48 hrs by sulforhodamine B assay; details: SF-268, 48 h; method in brief: as §1
MDA-MB-231 = assay: Growth inhibition of human MDA-MB-231 cells after 48 hrs by sulforhodamine B assay; details: MDA-MB-231, 48 h; method in brief: as §1
OVCAR-3 = assay: Growth inhibition of human OVCAR-3 cells after 48 hrs by sulforhodamine B assay; details: OVCAR-3, 48 h; method in brief: as §1
SK-MEL-2 = assay: Growth inhibition of human SK-MEL-2 cells after 48 hrs by sulforhodamine B assay; details: SK-MEL-2, 48 h; method in brief: as §1
HCC 2998 = assay: Growth inhibition of human HCC2998 cells after 48 hrs by sulforhodamine B assay; details: HCC 2998, 48 h; method in brief: as §1
SK-MEL-5 = assay: Growth inhibition of human SK-MEL-5 cells after 48 hrs by sulforhodamine B assay; details: SK-MEL-5, 48 h; method in brief: as §1
[1] = Growth inhibition of human […] cells after 48 hrs by sulforhodamine B assay; method in brief: as §1
NCI-H322M = assay: Growth inhibition of human NCI-H322M cells after 48 hrs by sulforhodamine B assay; method in brief: as §1
NCI-H23 = assay: Growth inhibition of human NCI-H23 cells after 48 hrs by sulforhodamine B assay; details: NCI-H23, 48 h; method in brief: as §1
A549 = assay: Growth inhibition of human A549 cells after 48 hrs by sulforhodamine B assay; details: A549, 48 h; method in brief: as §1
SK-MEL-28 = assay: Growth inhibition of human SK-MEL-28 cells after 48 hrs by sulforhodamine B assay; details: SK-MEL-28, 48 h; method in brief: as §1
SNB-75 = assay: Growth inhibition of human SNB75 cells after 48 hrs by sulforhodamine B assay; details: SNB-75, 48 h
Method in brief: (§2)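 NCI 60-cell-line panel (nine cancer types), with cells grown in RPMI1640 plus 5% fetal calf serum and 2 mM L-glutamine. Cells are seeded at a density that depends on the line and preincubated 24 h. Compounds are then applied at a minimum of five 10-fold dilutions over a 5-log range with 48 h continuous exposure. Viability is read by SRB protein assay, and GI50 is derived from dose-response curves in units of 10^-5 M.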

NCI-H460 = assay: Growth inhibition of human NCI-H460 cells after 48 hrs by sulforhodamine B assay; details: NCI-H460, 48 h; method in brief: as §1
LOX IMVI = assay: Growth inhibition of human LOXIMVI cells after 48 hrs by sulforhodamine B assay; method in brief: as §1
OVCAR-8 = assay: Growth inhibition of human OVCAR8 cells after 48 hrs by sulforhodamine B assay; details: OVCAR-8, 48 h; method in brief: as §1
HT-29 = assay: Growth inhibition of human HT-29 cells after 48 hrs by sulforhodamine B assay; details: HT-29, 48 h; method in brief: as §1
HCT-15 = assay: Growth inhibition of human HCT15 cells after 48 hrs by sulforhodamine B assay; details: HCT-15, 48 h; method in brief: as §1
UACC-62 = assay: Growth inhibition of human UACC62 cells after 48 hrs by sulforhodamine B assay; details: UACC-62, 48 h; method in brief: as §2
HOP-92 = assay: Growth inhibition of human HOP92 cells after 48 hrs by sulforhodamine B assay; details: HOP-92, 48 h; method in brief: as §1
OVCAR-4 = assay: Growth inhibition of human OVCAR4 cells after 48 hrs by sulforhodamine B assay; details: OVCAR-4, 48 h; method in brief: as §1
786-0 = assay: Growth inhibition of human 786-0 cells after 48 hrs by sulforhodamine B assay; details: 786-0, 48 h; method in brief: as §1
MOLT-4 = assay: Growth inhibition of human MOLT4 cells after 48 hrs by sulforhodamine B assay; details: MOLT-4, 48 h; method in brief: as §1
SF-539 = assay: Growth inhibition of human SF539 cells after 48 hrs by sulforhodamine B assay; details: SF-539, 48 h; method in brief: as §1
[2] = read-out: LC50 (the source's name)

With `COc1ccc(/C=N/c2nc3[nH]nc(C)n3c(=O)c2S(=O)(=O)NN2C(=O)C(CN3CCOCC3)SC2c2ccc(OC)cc2)cc1` (stereo not given) as the compound, how does the GI50 (HL-60(TB)) read?
The GI50 was 9.8 µM.

What about the LC50 (HL-60(TB)) of the same compound?
The LC50 was 74.3 µM.

And the TGI (HL-60(TB))?
The TGI was 27.2 µM.

What about the GI50 (SK-OV-3) of the same compound?
Its GI50 is over 100 µM.

What about the TGI (SK-OV-3) of the same compound?
Its TGI is over 100 µM.

What about the GI50 (HOP-62) of the same compound?
Its GI50 is 86.6 µM.

And the LC50 (HOP-62)?
The LC50 was over 100 µM.

And the TGI (HOP-62)?
Its TGI is over 100 µM.

What about the growth at 100 µM (MCF7) of the same compound?
Its growth at 100 µM is 64%.

And the GI50 (NCI-H226)?
The GI50 was 53.6 µM.

And the LC50 (concentration killing 50% of cells) (NCI-H226)?
Its LC50 (concentration killing 50% of cells) is over 100 µM.

And the TGI (NCI-H226)?
Its TGI is over 100 µM.

What about the GI50 (SF-268) of the same compound?
Its GI50 is over 100 µM.

What about the TGI (SF-268) of the same compound?
Its TGI is over 100 µM.

And the CC50 (SF-268; [2])?
Its CC50 is over 100 µM.

And the GI50 (MDA-MB-231)?
The GI50 was 25.3 µM.

And the LC50 (50% lethal concentration) (MDA-MB-231)?
Its LC50 (50% lethal concentration) is over 100 µM.

What about the TGI (MDA-MB-231) of the same compound?
The TGI was over 100 µM.

And the GI50 (OVCAR-3)?
Its GI50 is 22.5 µM.

What about the LC50 (concentration killing 50% of cells) (OVCAR-3) of the same compound?
The LC50 (concentration killing 50% of cells) was over 100 µM.

And the TGI (OVCAR-3)?
Its TGI is 60.5 µM.

And the GI50 (SK-MEL-2)?
The GI50 was 99.3 µM.

What about the LC50 (concentration killing 50% of cells) (SK-MEL-2) of the same compound?
The LC50 (concentration killing 50% of cells) was over 100 µM.

And the TGI (SK-MEL-2)?
The TGI was over 100 µM.

And the GI50 (HCC 2998)?
Its GI50 is 22 µM.

And the LC50 (HCC 2998)?
The LC50 was over 100 µM.

And the TGI (HCC 2998)?
The TGI was over 100 µM.

What about the GI50 (SK-MEL-5) of the same compound?
The GI50 was 19 µM.

And the TGI (SK-MEL-5)?
The TGI was over 100 µM.

And the CC50 (SK-MEL-5; [2])?
The CC50 was over 100 µM.

What about the GI50 [1] of the same compound?
Its GI50 is 16.4 µM.

And the TGI [1]?
Its TGI is 44.3 µM.

And the CC50 [1, 2]?
Its CC50 is over 100 µM.

What about the GI50 (NCI-H322M) of the same compound?
The GI50 was 39.8 µM.

And the TGI (NCI-H322M)?
Its TGI is over 100 µM.

And the GI50 (NCI-H23)?
Its GI50 is 87.8 µM.

What about the TGI (NCI-H23) of the same compound?
The TGI was over 100 µM.

And the GI50 (A549)?
The GI50 was 29.6 µM.

And the TGI (A549)?
Its TGI is over 100 µM.

What about the GI50 (SK-MEL-28) of the same compound?
The GI50 was over 100 µM.

And the TGI (SK-MEL-28)?
Its TGI is over 100 µM.

What about the GI50 (SNB-75) of the same compound?
Its GI50 is 57.3 µM.

What about the TGI (SNB-75) of the same compound?
Its TGI is over 100 µM.

What about the GI50 (NCI-H460) of the same compound?
Its GI50 is 87.7 µM.

And the TGI (NCI-H460)?
Its TGI is over 100 µM.

What about the GI50 (LOX IMVI) of the same compound?
Its GI50 is 21.6 µM.

What about the TGI (LOX IMVI) of the same compound?
The TGI was 62.4 µM.

What about the GI50 (OVCAR-8) of the same compound?
The GI50 was 31.4 µM.

And the TGI (OVCAR-8)?
The TGI was over 100 µM.

What about the GI50 (HT-29) of the same compound?
Its GI50 is 26.7 µM.

What about the GI50 (HCT-15) of the same compound?
Its GI50 is 26.7 µM.

And the TGI (HCT-15)?
The TGI was over 100 µM.

What about the GI50 (UACC-62) of the same compound?
The GI50 was 25.4 µM.

What about the TGI (UACC-62) of the same compound?
Its TGI is over 100 µM.

And the CC50 (UACC-62; [2])?
Its CC50 is over 100 µM.

What about the GI50 (HOP-92) of the same compound?
The GI50 was 36.3 µM.

What about the LC50 (HOP-92) of the same compound?
The LC50 was over 100 µM.

What about the TGI (HOP-92) of the same compound?
The TGI was over 100 µM.

And the GI50 (OVCAR-4)?
Its GI50 is 94.4 µM.

And the LC50 (OVCAR-4)?
Its LC50 is over 100 µM.

And the TGI (OVCAR-4)?
Its TGI is over 100 µM.

And the GI50 (786-0)?
Its GI50 is 67.1 µM.

And the TGI (786-0)?
The TGI was over 100 µM.

What about the CC50 (786-0; [2]) of the same compound?
The CC50 was over 100 µM.

And the GI50 (MOLT-4)?
Its GI50 is 13.6 µM.

And the TGI (MOLT-4)?
The TGI was 34.4 µM.

What about the CC50 (MOLT-4; [2]) of the same compound?
Its CC50 is 86.8 µM.

And the GI50 (SF-539)?
Its GI50 is 75.1 µM.

And the LC50 (SF-539)?
The LC50 was over 100 µM.

And the TGI (SF-539)?
Its TGI is over 100 µM.
